Experimental data taken from article PMC9860122 (The Journal of Biological Chemistry, 2022).
Substitutions are numbered along the chain they refer to. Where two headings read alike, the source gives them in different places.

What was measured:
NmeIPMSR32Q [1] = biological target: T1, NmeIPMSR32Q (Neisseria meningitidis serogroup B, UniProt Q9JZG1, R32Q); test: DTP-coupled kinetic assay; type: biochemical; conditions: homodimer R32Q, apparent Km
T1 sequence (Q9JZG1 1-517 R32Q): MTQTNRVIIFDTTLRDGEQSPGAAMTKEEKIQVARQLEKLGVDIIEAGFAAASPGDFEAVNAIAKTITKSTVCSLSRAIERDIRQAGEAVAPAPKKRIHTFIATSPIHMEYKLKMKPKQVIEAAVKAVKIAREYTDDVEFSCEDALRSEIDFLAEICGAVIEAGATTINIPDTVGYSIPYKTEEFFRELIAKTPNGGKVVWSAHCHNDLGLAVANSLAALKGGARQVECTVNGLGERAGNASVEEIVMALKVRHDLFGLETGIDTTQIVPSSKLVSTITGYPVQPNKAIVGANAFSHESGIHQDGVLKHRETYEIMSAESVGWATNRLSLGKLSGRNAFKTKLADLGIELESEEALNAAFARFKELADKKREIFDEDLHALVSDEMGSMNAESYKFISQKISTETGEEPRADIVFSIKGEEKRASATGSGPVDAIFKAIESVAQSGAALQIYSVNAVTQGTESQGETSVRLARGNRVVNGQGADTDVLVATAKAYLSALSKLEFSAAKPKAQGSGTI
Outline: (§1)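 E. coli BL21(DE3)-expressed enzyme, TEV-cleaved and SEC-purified; variant homodimers taken as the StrepTrap flow-through. CoA release monitored with DTP at 324 nm (ε = 1.98 × 10⁴ l × M⁻¹ cm⁻¹), 25 °C. Mix: 100 μM DTP, 20 mM KCl, 20 mM MgCl₂, 3.0 × 10⁻² μM enzyme, 50 mM HEPES pH 7.5, started with α-KIV. One substrate held at 300 μM, the other varied.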

NmeIPMS [2] = biological target: T2, NmeIPMS (Neisseria meningitidis serogroup B, UniProt Q9JZG1); test: DTP-coupled kinetic assay; type: biochemical; conditions: read-out: Km^KIV; WT NmeIPMS; apparent Km; AcCoA fixed at 300 μM; 25 °C, pH 7.5
T2 sequence (Q9JZG1 1-517): T1 sequence (Q9JZG1 1-517 R32Q) with Q32R
Outline: as §1

NmeIPMSR470Q [3] = biological target: T3, NmeIPMSR470Q (Neisseria meningitidis serogroup B, UniProt Q9JZG1, R470Q); test: DTP-coupled kinetic assay; type: biochemical; conditions: homodimer R470Q, apparent Km
T3 sequence (Q9JZG1 1-517 R470Q): T1 sequence (Q9JZG1 1-517 R32Q) with Q32R, R470Q
Outline: as §1

NmeIPMSR32Q [4] = biological target: T1, NmeIPMSR32Q; test: Leu inhibition assay; type: biochemical
NmeIPMSR470Q^hetero = biological target: T4, NmeIPMSR470Q^hetero (Neisseria meningitidis serogroup B, UniProt Q9JZG1, R470Q); test: waterLOGSY NMR Leu binding assay
T4 sequence (Q9JZG1 1-517 R470Q): T1 sequence (Q9JZG1 1-517 R32Q) with Q32R, R470Q
T4 sequence (Q9JZG1 1-517): T1 sequence (Q9JZG1 1-517 R32Q) with Q32R

NmeIPMSR32Q^hetero = biological target: T5, NmeIPMSR32Q^hetero (Neisseria meningitidis serogroup B, UniProt Q9JZG1, R32Q); test: waterLOGSY NMR Leu binding assay
T5 sequence (Q9JZG1 1-517 R32Q): T1 sequence (Q9JZG1 1-517 R32Q)
T5 sequence (Q9JZG1 1-517): T1 sequence (Q9JZG1 1-517 R32Q) with Q32R

NmeIPMSR32Q [5] = biological target: T1, NmeIPMSR32Q; test: waterLOGSY NMR Leu binding assay
NmeIPMSR470Q [6] = biological target: T3, NmeIPMSR470Q; test: Leu inhibition assay; type: biochemical
NmeIPMSR470Q [7] = biological target: T3, NmeIPMSR470Q; test: waterLOGSY NMR Leu binding assay
NmeIPMS [8] = biological target: T2, NmeIPMS; test: waterLOGSY NMR Leu binding assay
Outline: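 Leu titrated at 0, 50, 150, 250, 500 and 750 μM in 10 mM HEPES pH 8.0, 3 mM MgCl₂, 3 mM KCl, 10% D₂O. Each sample recorded first without enzyme, then with 10 μM untagged enzyme. ¹H spectra at 600 MHz, 25 °C, without a water flipback pulse. KD fitted from the isotherm of corrected waterLOGSY intensity change against ligand concentration.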

[9] = read-out: Km^KIV, AcCoA fixed at 300 μM
[10] = read-out: Km^AcCoA, α-KIV fixed at 300 μM

## CC(C)C(=O)C(=O)O [KIV, α-ketoisovalerate]
NmeIPMSR32Q [1]; [9]
  Km: 47 ± 3 µM
NmeIPMS [2]
  Km: 37 ± 5 µM
NmeIPMSR470Q [3]; [9]
  Km: 53 ± 6 µM

## CC(=O)SCCNC(=O)CCNC(=O)[C@H](O)C(C)(C)COP(=O)(O)OP(=O)(O)OC[C@H]1O[C@@H](n2cnc3c(N)ncnc32)[C@H](O)[C@@H]1OP(=O)(O)O [AcCoA, acetyl-coenzyme A]
NmeIPMSR32Q [1]; [10]
  Km: 40 ± 5 µM
NmeIPMSR470Q [3]; [10]
  Km: 48 ± 3 µM

## CC(C)C[C@H](N)C(=O)O [Leu, leucine]
NmeIPMSR32Q [4]
  Ki: > 100 µM
NmeIPMSR470Q^hetero
  Kd: 370 ± 55 µM
NmeIPMSR32Q^hetero
  Kd: 324 ± 65 µM
NmeIPMSR32Q [5]
  Kd: 352 ± 37 µM
NmeIPMSR470Q [6]
  Ki: > 100 µM
NmeIPMSR470Q [7]
  Kd: 386 ± 72 µM
NmeIPMS [8]
  Kd: 376 ± 48 µM
